Reference: ChEMBL document CHEMBL4049388, “Facile and efficient access to Androsten-17-(1',3',4')-pyrazoles and Androst-17β-(1',3',4')-pyrazoles via Vilsmeier reagents, and their antiproliferative activity evaluation in vitro” (Eur J Med Chem, 2017)

What was measured:
[1] = Cytotoxicity against human 293T cells assessed as growth inhibition at 10 uM after 72 hrs by SRB assay relative to control; type: cell-based; details: HEK-293T cells, read-out: GI
Outline: (§1)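 SRB single-dose screen at 10 μM on 293T, A549, Hela and MCF-7 cells. Results reported as percent inhibitory ratio (mean ± SD).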

[2] = system: A549; assay: Cytotoxicity against human A549 cells assessed as growth inhibition at 10 uM after 72 hrs by SRB assay relative to control; type: functional; details: A549, 72 h, read-out: GI; outline: as §1
[3] = system: HeLa; assay: Cytotoxicity against human HeLa cells assessed as growth inhibition at 10 uM after 72 hrs by SRB assay relative to control; type: functional; details: read-out: GI; outline: as §1
[4] = system: MCF7; assay: Cytotoxicity against human MCF7 cells assessed as growth inhibition at 10 uM after 72 hrs by SRB assay relative to control; type: functional; details: MCF7, 72 h, read-out: GI; outline: as §1
[5] = system: HEK-293T; assay: Cytotoxicity against human 293T cells after 72 hrs by SRB assay; type: cell-based
Outline: (§2)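 SRB assay on 293T, A549, Hela and MCF-7 cells, with cisplatin as reference control. IC50 calculated for each compound from triplicate assays.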

[6] = system: A549; assay: Cytotoxicity against human A549 cells after 72 hrs by SRB assay; type: functional, cell-based; details: A549, 72 h; outline: as §2
[7] = system: HeLa; assay: Cytotoxicity against human HeLa cells after 72 hrs by SRB assay; type: functional, cell-based; outline: as §2
[8] = system: MCF7; assay: Cytotoxicity against human MCF7 cells after 72 hrs by SRB assay; type: functional, cell-based; details: MCF7, 72 h; outline: as §2

| SMILES | inhibition at 72 h, 10 µM [1] [%] | inhibition of growth at 10 µM [2] [%] | inhibition of growth at 10 µM [3] [%] | inhibition of growth at 10 µM [4] [%] | IC50 [5] [µM] | IC50 [6] [µM] | IC50 [7] [µM] | IC50 [8] [µM] |
| --- | --- | --- | --- | --- | --- | --- | --- | --- |
| CCCNCc1cn(-c2ccccc2)nc1[C@H]1CC[C@H]2[C@@H]3CCC4C[C@@H](O)CC[C@]4(C)[C@H]3CC[C@]12C (stereo partly drawn) | 91.9 | 91.5 | 90.3 | 88.6 | 0.62 | 6.02 | 1.98 | 4.84 |
| CNCc1cn(-c2ccccc2)nc1[C@H]1CC[C@H]2[C@@H]3CCC4C[C@@H](O)CC[C@]4(C)[C@H]3CC[C@]12C (stereo partly drawn) | 79.2 | < 10 | 41.3 | 45.9 | – | – | – | – |
| CC(C)NCc1cn(-c2ccccc2)nc1C1=CC[C@H]2[C@@H]3CC=C4C[C@@H](O)CC[C@]4(C)[C@H]3CC[C@]12C | 94.7 | 93.3 | 92.4 | 92.1 | 7.51 | 2.87 | 3.49 | 6.36 |
| CCCCNCc1cn(-c2ccccc2)nc1C1=CC[C@H]2[C@@H]3CC=C4C[C@@H](O)CC[C@]4(C)[C@H]3CC[C@]12C | 95.1 | 92.9 | 92.6 | 93.7 | 2.63 | 1.93 | 3.37 | 3.18 |
| CNCc1cn(-c2ccccc2)nc1C1=CC[C@H]2[C@@H]3CC=C4C[C@@H](O)CC[C@]4(C)[C@H]3CC[C@]12C | 91.6 | 82.1 | 90.5 | 81.1 | 2.11 | 3.68 | 3.86 | 6.91 |
| CCCCNCc1cn(-c2ccccc2)nc1[C@H]1CC[C@H]2[C@@H]3CCC4C[C@@H](O)CC[C@]4(C)[C@H]3CC[C@]12C (stereo partly drawn) | < 10 | < 10 | 29.3 | 21.9 | – | – | – | – |
| CC(C)NCc1cn(-c2ccccc2)nc1[C@H]1CC[C@H]2[C@@H]3CCC4C[C@@H](O)CC[C@]4(C)[C@H]3CC[C@]12C (stereo partly drawn) | 87.4 | 30.6 | 74.1 | 70.8 | 1.03 | – | 1.98 | 7.45 |
| C[C@]12CC[C@H]3[C@@H](CCC4C[C@@H](O)CC[C@@]43C)[C@@H]1CC[C@@H]2c1nn(-c2ccccc2)cc1CNc1ccccc1 (stereo partly drawn) | 12.5 | < 10 | < 10 | 16.9 | – | – | – | – |
| C[C@]12CC[C@H](O)C[C@@H]1CC[C@@H]1[C@@H]2CC[C@]2(C)[C@@H](c3nn(-c4ccccc4)cc3CO)CC[C@@H]12 | 18.5 | < 10 | < 10 | 27.8 | – | – | – | – |
| COc1ccccc1NCc1cn(-c2ccccc2)nc1C1=CC[C@H]2[C@@H]3CC=C4C[C@@H](O)CC[C@]4(C)[C@H]3CC[C@]12C | < 10 | < 10 | < 10 | 18.1 | – | – | – | – |
| CCCNCc1cn(-c2ccccc2)nc1C1=CC[C@H]2[C@@H]3CC=C4C[C@@H](O)CC[C@]4(C)[C@H]3CC[C@]12C | 93.7 | 91.2 | 93.5 | 90.7 | 7.25 | 1.57 | 3.61 | 4.29 |
| C[C@]12CC[C@H](O)CC1=CC[C@@H]1[C@@H]2CC[C@]2(C)C(c3nn(-c4ccccc4)cc3CNCc3ccccc3)=CC[C@@H]12 | 50.7 | < 10 | < 10 | 25.4 | – | – | – | – |
| C[C@]12CC[C@H]3[C@@H](CCC4C[C@@H](O)CC[C@@]43C)[C@@H]1CC[C@@H]2c1nn(-c2ccccc2)cc1CNCc1ccccc1 (stereo partly drawn) | 60.8 | 56.5 | 48.3 | 44.4 | – | – | – | – |
| CCNCc1cn(-c2ccccc2)nc1[C@H]1CC[C@H]2[C@@H]3CCC4C[C@@H](O)CC[C@]4(C)[C@H]3CC[C@]12C (stereo partly drawn) | 91.2 | 92.4 | 88.4 | 88.9 | 5.29 | 6.35 | 3.28 | 3.92 |
